Experimental findings from ChEMBL document CHEMBL1157314, “Antibacterial, partially acetylated oligorhamnosides from Cleistopholis patens” (2006) are described below.

In brackets after ≈: the same amount, converted by molar mass. Activity calls are given as the source filed them. No cut-off for these calls is given here. Some results are limits rather than exact numbers.

For assay [1], the system named is Staphylococcus aureus. Description: Antibacterial activity against methicillin-resistant Staphylococcus aureus ATCC 33591 after 24 hrs by broth microdilution method. As to conditions: for MIC: ATCC 33591, 24 h. Type of assay: functional. In a few lines: (§1)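 Broth microdilution following NCCLS M7-A6 (2003), with inoculum at the recommended densities. Isolates were placed into panel wells with an autoinoculator and grown in cation-adjusted Mueller-Hinton broth at 35°C in ambient air for overnight to 24 h. Panels were read by eye, and the MIC was taken as no visible growth.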
On the technique in general: In broth dilution the organism is exposed to a series of concentrations in liquid medium.

Assay [2] has as its system Staphylococcus aureus. Description: Antibacterial activity against methicillin-resistant Staphylococcus aureus 78-13607A after 24 hrs by broth microdilution method. Type of assay: functional. In a few lines:
as §1

Take `CC[C@H]1OC(=O)[C@H](C)[C@@H](O[C@H]2C[C@@](C)(OC)[C@@H](O)[C@H](C)O2)[C@H](C)[C@@H](O[C@@H]2O[C@H](C)C[C@H](N(C)C)[C@H]2O)[C@](C)(O)C[C@@H](C)C(=O)[C@H](C)[C@@H](O)[C@]1(C)O` [ERYTHROMYCIN]: the MIC was greater than 8 µg/mL in assay [1] and 0.25 µg/mL (≈ 0.341 µM) in assay [2].

As for `C/C(=C\C(=O)OCCCCCCCCC(=O)O)C[C@@H]1OC[C@H](C[C@@H]2O[C@H]2[C@@H](C)[C@H](C)O)[C@@H](O)[C@H]1O`, the outcome in assay [1] and in assay [2] was Active.

For `CN(C)[C@@H]1C(O)=C(C(N)=O)C(=O)[C@@]2(O)C(O)=C3C(=O)c4c(O)cccc4[C@@](C)(O)[C@H]3C[C@@H]12` [TETRACYCLINE], the figures for the MIC in assay [1] and in assay [2] were greater than 8 µg/mL and no more than 16 µg/mL, respectively.

In the case of `CCC[C@@H]1C[C@@H](C(=O)N[C@@H]([C@H]2O[C@H](SC)[C@H](O)[C@@H](O)[C@H]2O)[C@H](C)Cl)N(C)C1` [CLINDAMYCIN], the MIC in assay [1] is greater than 8 µg/mL; in assay [2] it was 0.12 µg/mL (≈ 0.282 µM).

On to `CC(=O)NC[C@H]1CN(c2ccc(N3CCOCC3)c(F)c2)C(=O)O1`, for which the outcome in assay [1] and in assay [2] was Active.

In the case of `O=C(O)c1cn(C2CC2)c2cc(N3CCNCC3)c(F)cc2c1=O` [CIPROFLOXACIN], the MIC in assay [1] is 0.5 µg/mL (≈ 1.51 µM); in assay [2], greater than 4 µg/mL.

As a reminder, the MIC is the least concentration at which growth counts as inhibited.
